In paper PMC9564113 (Peptide Science (Hoboken, N.j.), 2022):
Converted amounts (≈) assume the structure as drawn. Where two headings read alike, the source gives them in different places. Ends that are not written are not given here.

Experiments:
[1] = test system: S. aureus USA300 LAC biofilms; test: Effect on 24 h preformed biofilms; type: cell-based, Staphylococcus aureus
How it was run: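 Biofilms were formed for 24 h at 37 °C from exponential-phase USA300 LAC. After PBS washes they were exposed to test compound in fresh TSB for 24 h at 37 °C. Following further washes, viable cells were measured by XTT (2 h, 37 °C, A450, blank of medium plus XTT). Results are given as % growth relative to untreated (100%), with water-treated and uninoculated controls; mean ± SD, p < 0.05.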

[2] = test system: S. aureus USA300 membranes; test: Membrane permeabilization; type: cell-based, Staphylococcus aureus; details: in PBS, 4 × MIC (YZ103 16 μM, YZ105 4 μM, nafcillin 2 μM, linezolid 16 μM, LL‐37 16 μM), 20 μM propidium iodide, 37 °C
S. aureus USA300 = test: Killing kinetics of exponential bacteria; type: cell-based, Staphylococcus aureus; details: 4 × MIC (YZ105 4 uM, nafcillin 2 μM, linezolid 16 μM), 2 h, exponential phase bacteria, colony counting
[3] = test system: Staphylococcus aureus USA300 LAC; test: Broth microdilution MIC, S. aureus USA300 LAC; type: cell-based; details: for MIC: Staphylococcus aureus; for MIC, S. aureus clinical strain USA300: Table 5, broth microdilution; for Antibacterial minimal inhibitory concentration, Staphylococcus aureus USA300 LAC: broth microdilution, 37 °C, 18–20 h, read at 630 nm
How it was run: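 Broth microdilution was run in tryptic soy broth. Log-phase USA300 LAC (OD600 ≈ 0.5) was diluted to 0.001 OD over serially diluted test compound, incubated 18–20 h at 37 °C and read at 630 nm. For medium effects the broth was adjusted to pH 5.5, 6.8, 7.4 or 8.0, brought to 100 mM NaCl, or supplemented with 1, 5 or 10% human serum.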

[4] = test system: S. aureus USA300 membrane potential; test: Membrane depolarization; type: cell-based, Staphylococcus aureus; details: DiBAC4(3) 500 nM; YZ105 8 μM, nafcillin 4 μM, linezolid 32 μM; Triton X‐100 positive control
How it was run: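 USA300 was grown in TSB to exponential phase, washed twice with PBS, and resuspended in PBS with 25 mM glucose (15 min, 37 °C). DiBAC4(3) was added to 500 nM. Baseline fluorescence (ex 485/em 520 nm) was read for 20 min. Test compound was then added and reading continued for 40 min, with Triton X-100 as positive control.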

[5] = test system: Nafcillin‐resistant S. aureus USA300; test: Antibacterial assay, nafcillin-resistant S. aureus USA300; type: cell-based, Staphylococcus aureus
How it was run: (§1)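 Log-phase cultures (OD600 ≈ 0.5) grown in tryptic soy broth were diluted to 0.001 OD and added to serially diluted test compound. Peptide stocks were freshly made in autoclaved water and quantitated by UV. Plates were incubated at 37 °C for 18–20 h and read at 630 nm for growth.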

[6] = test system: Acinetobacter baumannii B28‐16; test: Broth microdilution MIC, A. baumannii B28-16; type: cell-based; details: TSB, 37 °C, 18–20 h
How it was run: as §1

Escherichia coli E423‐17 = test: Broth microdilution MIC, E. coli E423-17; type: cell-based; details: TSB, 37 °C, 18–20 h
How it was run: as §1

S. aureus Newman = test: Antibacterial assay, S. aureus clinical strain Newman; type: cell-based, Staphylococcus aureus; details: broth microdilution, TSB
How it was run: as §1

[7] = test system: Klebsiella pneumoniae E406‐17; test: Broth microdilution MIC, K. pneumoniae E406-17; type: cell-based; details: TSB, 37 °C, 18–20 h
How it was run: as §1

S. aureus Mu50 = test: Antibacterial assay, S. aureus clinical strain Mu50; type: cell-based, Staphylococcus aureus; details: broth microdilution, TSB
How it was run: as §1

S. aureus USA200 = test: Antibacterial assay, S. aureus clinical strain USA200; type: cell-based, Staphylococcus aureus; details: broth microdilution, TSB
How it was run: as §1

[8] = test system: Pseudomonas aeruginosa E411‐17; test: Broth microdilution MIC, P. aeruginosa E411-17; type: cell-based; details: TSB, 37 °C, 18–20 h
How it was run: as §1

S. aureus USA400 = test: Antibacterial assay, S. aureus clinical strain USA400; type: cell-based, Staphylococcus aureus; details: broth microdilution, TSB
How it was run: as §1

[9] = test system: Staphylococcus epidermidis 1457; test: Broth microdilution MIC, S. epidermidis 1457; type: cell-based; details: TSB, 37 °C, 18–20 h
How it was run: as §1

[10] = test system: Gram‐positive and Gram‐negative bacteria; details: G+ = Gram‐positive bacteria; cited from earlier work
[11] = test system: Gram‐positive pathogens (S. aureus, Enterococcus faecalis, Streptococcus spp., Bacillus anthracis, Clostridioides difficile, Propionibacterium acnes, Mycobacter); details: cited from earlier work
[12] = USA300, pH 5.5, read-out: MIC against S. aureus USA300, pH 5.5
[13] = USA300, pH 6.8, read-out: MIC against S. aureus USA300, pH 6.8
[14] = USA300, pH 7.4, read-out: MIC against S. aureus USA300, pH 7.4
[15] = USA300, pH 8, read-out: MIC against S. aureus USA300, pH 8
[16] = USA300, read-out: MIC against S. aureus USA300, 100 mM NaCl

## CC(=O)NC[C@H]1CN(c2ccc(N3CCOCC3)c(F)c2)C(=O)O1 [Linezolid, linezolid, reference compound]
[1]; in the presence of 2 μM YZ105, XTT
  Effect on 24 h preformed biofilms in combination: became more effective
[2]
  Membrane permeabilization (propidium iodide fluorescence): neither nafcillin nor linezolid permeabilized the membranes
S. aureus USA300
  Reduction of MRSA counts (CFU) in killing kinetics: 1 log
[3]; [12]
  MIC: 4 µM (≈ 1.35 µg/mL)
[3]; [13]
  MIC: 4 µM (≈ 1.35 µg/mL)
[3]; [14]
  MIC: 4 µM (≈ 1.35 µg/mL)
[3]; [15]
  MIC: 4 to 8 µM (≈ 1.35 to 2.7 µg/mL)
[3]; [16]
  MIC: 4 µM (≈ 1.35 µg/mL)
[4]
  Membrane depolarization: neither nafcillin nor linezolid was able to

## CCOc1ccc2ccccc2c1C(=O)N[C@@H]1C(=O)N2[C@@H]1SC(C)(C)[C@@H]2C(=O)O [Nafcillin, nafcillin, reference compound]
[5]; Staphylococcus aureus, USA300, read-out: MIC, Nafcillin‐resistant USA300
  MIC: 1020 µM (≈ 424 µg/mL)
[1]; 24 h treatment in TSB, live cells by XTT at 450 nm, relative to untreated (100%)
  Effect on 24 h preformed biofilms: did not display a clear effect
[2]
  Membrane permeabilization (propidium iodide fluorescence): neither nafcillin nor linezolid permeabilized the membranes
S. aureus USA300
  Reduction of MRSA counts (CFU) in killing kinetics: barely reduced bacterial burden
[3]; [12]
  MIC: 0.5 µM (≈ 0.207 µg/mL)
[3]; [13]
  MIC: 1 µM (≈ 0.414 µg/mL)
[3]; [14]
  MIC: 0.5 to 1 µM (≈ 0.207 to 0.414 µg/mL)
[3]; [15]
  MIC: 1 µM (≈ 0.414 µg/mL)
[3]; [16]
  MIC: 1 to 2 µM (≈ 0.414 to 0.829 µg/mL)
[3]; TSB with human serum compared with normal TSB
  Increase of MIC values by serum: 4–8 fold
[4]
  Membrane depolarization: neither nafcillin nor linezolid was able to

## CC[C@H](C)[C@H](NC(=O)[C@H](CCCNC(=N)N)NC(=O)[C@H](C)NC(=O)[C@@H](NC(=O)[C@H](CO)NC(=O)[C@@H](NC(=O)[C@@H](NC(=O)[C@H](CCC(N)=O)NC(=O)[C@H](CO)NC(=O)[C@@H](NC(=O)[C@@H](N)Cc1ccccc1)[C@@H](C)CC)[C@@H](C)CC)[C@@H](C)CC)[C@@H](C)O)C(N)=O [YZ103]
[6]
  Antibacterial minimal inhibitory concentration, Acinetobacter baumannii B28‐16: >16 µM
Escherichia coli E423‐17
  Antibacterial minimal inhibitory concentration, Escherichia coli E423‐17: >16 µM
S. aureus Newman
  MIC, S. aureus clinical strain Newman: >32 µM
[7]
  Antibacterial minimal inhibitory concentration, Klebsiella pneumoniae E406‐17: >16 µM
S. aureus Mu50
  MIC, S. aureus clinical strain Mu 50: >32 µM
S. aureus USA200
  MIC, S. aureus clinical strain USA200: >32 µM
[8]
  Antibacterial minimal inhibitory concentration, Pseudomonas aeruginosa E411‐17: >16 µM
S. aureus USA400
  MIC, S. aureus clinical strain USA400: >32 µM
[3]; TSB
  MIC, S. aureus clinical strain USA300: >32 µM
  Antibacterial minimal inhibitory concentration, Staphylococcus aureus USA300 LAC: >16 µM
[9]
  Antibacterial minimal inhibitory concentration, Staphylococcus epidermidis 1457: >16 µM

## CC[C@H](C)[C@H](NC(=O)[C@H](CCCNC(=N)N)NC(=O)[C@H](C)NC(=O)[C@@H](NC(=O)[C@H](CO)NC(=O)[C@@H](NC(=O)[C@@H](NC(=O)[C@H](CCC(N)=O)NC(=O)[C@H](CO)NC(=O)[C@@H](NC(=O)[C@@H](N)Cc1ccccc1)[C@@H](C)CC)[C@@H](C)CC)[C@@H](C)CC)[C@@H](C)O)C(=O)N[C@@H](CC(C)C)C(=O)N[C@@H](CC(C)C)C(N)=O [YZ104]
[6]
  Antibacterial minimal inhibitory concentration, Acinetobacter baumannii B28‐16: >16 µM
Escherichia coli E423‐17
  Antibacterial minimal inhibitory concentration, Escherichia coli E423‐17: >16 µM
[7]
  Antibacterial minimal inhibitory concentration, Klebsiella pneumoniae E406‐17: >16 µM
[8]
  Antibacterial minimal inhibitory concentration, Pseudomonas aeruginosa E411‐17: >16 µM
[3]; TSB
  Antibacterial minimal inhibitory concentration, Staphylococcus aureus USA300 LAC: >16 µM
[9]
  Antibacterial minimal inhibitory concentration, Staphylococcus epidermidis 1457: >16 µM

## FLSKILSTLRILF-NH2 [YZ107]
[6]
  Antibacterial minimal inhibitory concentration, Acinetobacter baumannii B28‐16: 4 to 8 µM
Escherichia coli E423‐17
  Antibacterial minimal inhibitory concentration, Escherichia coli E423‐17: 8 µM
[7]
  Antibacterial minimal inhibitory concentration, Klebsiella pneumoniae E406‐17: >16 µM
[8]
  Antibacterial minimal inhibitory concentration, Pseudomonas aeruginosa E411‐17: 8 to 16 µM
[3]; TSB
  Antibacterial minimal inhibitory concentration, Staphylococcus aureus USA300 LAC: 2 µM
[9]
  Antibacterial minimal inhibitory concentration, Staphylococcus epidermidis 1457: 2 µM

## FLSKILSTLRILL-NH2 [YZ106]
[6]
  Antibacterial minimal inhibitory concentration, Acinetobacter baumannii B28‐16: 8 µM
Escherichia coli E423‐17
  Antibacterial minimal inhibitory concentration, Escherichia coli E423‐17: 8 to 16 µM
[7]
  Antibacterial minimal inhibitory concentration, Klebsiella pneumoniae E406‐17: >16 µM
[8]
  Antibacterial minimal inhibitory concentration, Pseudomonas aeruginosa E411‐17: >16 µM
[3]; TSB
  Antibacterial minimal inhibitory concentration, Staphylococcus aureus USA300 LAC: 2 µM
[9]
  Antibacterial minimal inhibitory concentration, Staphylococcus epidermidis 1457: 1 to 2 µM

## FLSQILSTLRILL-NH2 [YZ105]
[6]
  Antibacterial minimal inhibitory concentration, Acinetobacter baumannii B28‐16: >16 µM
Escherichia coli E423‐17
  Antibacterial minimal inhibitory concentration, Escherichia coli E423‐17: >16 µM
S. aureus Newman
  MIC, S. aureus clinical strain Newman: 2 µM
[5]; broth microdilution, TSB
  MIC, Nafcillin‐resistant USA300: 2 µM
[7]
  Antibacterial minimal inhibitory concentration, Klebsiella pneumoniae E406‐17: >16 µM
S. aureus Mu50
  MIC, S. aureus clinical strain Mu 50: 2 µM
S. aureus USA200
  MIC, S. aureus clinical strain USA200: 1 µM
[8]
  Antibacterial minimal inhibitory concentration, Pseudomonas aeruginosa E411‐17: >16 µM
S. aureus USA400
  MIC, S. aureus clinical strain USA400: 1 µM
[3]; TSB adjusted to pH 5.5
  MIC against S. aureus USA300, pH 5.5: 4–8 μM
[3]; TSB adjusted to pH 6.8
  MIC against S. aureus USA300, pH 6.8: 2 μM
[3]; TSB adjusted to pH 8.0
  MIC against S. aureus USA300, pH 8: <0.5 μM
[3]; TSB with 100 mM NaCl added
  MIC against S. aureus USA300, 100 mM NaCl: 2 µM
[3]; TSB with 1% human serum
  MIC against S. aureus USA300, 1% serum: 2 µM
[3]; TSB with 5% human serum
  MIC against S. aureus USA300, 5% serum: 8 µM
[3]; TSB with 10% human serum
  MIC against S. aureus USA300, 10% serum: 8 to 16 µM
[3]; TSB, pH 7.4 (normal condition)
  MIC against S. aureus USA300, pH 7.4: 1–2 μM
[3]; TSB
  MIC, S. aureus clinical strain USA300: 1 µM
  Antibacterial minimal inhibitory concentration, Staphylococcus aureus USA300 LAC: 1 µM
[9]
  Antibacterial minimal inhibitory concentration, Staphylococcus epidermidis 1457: 1 µM

## LL‐37: human cathelicidin LL‐37 (LLGDFFRKSKEKIGKEFKRIVQRIKDFLRNLVPRTES; Antibacterial peptide LL-37; UniProt P49913 134-170, looked up)
[2]
  Membrane permeabilization (propidium iodide fluorescence): steady increase in fluorescence with time

## teixobactin
[10]
  Activity spectrum: Mainly G+
[11]
  MIC: 5 to 250 ng/mL
